Our source for the cytotoxicity values is ChEMBL document CHEMBL4513216, “Probing the Open Global Health Chemical Diversity Library for Multistage-Active Starting Points for Next-Generation Antimalarials” (ACS Infect Dis, 2020).

The data set can be described thus: Toxicity liver stage against HepG2, at 10uM. In kind it is cell-based. Set-up: test concentration 10 uM, cell line HepG2-A16-CD81EGFP. To be noted: human, HepG2-A16-CD81EGFP cells; read-out: INHIBITION
In a few lines: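 Uninfected HepG2-A16-CD81EGFP cells, 3 × 10^3 per well, 1536-well, plated on prespotted compound at 10 μM final, parasite-free screening media added to match infected plates; puromycin 10 μM positive, DMSO 0.5% negative; run in parallel with 48 h PbLuc assay at 37 °C, 5% CO2; viability by CellTiter-Glo luminescence, normalized to controls.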
As for `CCOc1ccc(NC(C)C(=O)Nc2cc(C)no2)cc1` (stereo not given), the cytotoxicity at 10 µM amounted to 7.04%.
`COc1ccc(CN2CCC=C(C(C)NC(C)=O)C2)cc1` (stereo not given): the cytotoxicity at 10 µM is -5.5%.
The same measure for `Cc1nc(C2CCCN2Cc2nc(C)c(C)o2)no1` (stereo not given): -2.53%.
Turning to `O=C(Nc1ccccc1N1CCOC1=O)N1CCc2sccc2C1`, the cytotoxicity at 10 µM was -5.55%.
On to `O=C(CO)N1CCC(F)(F)C2(CCN(c3ccccc3)C2)C1` (stereo not given), for which the cytotoxicity at 10 µM was found to be 13.8%.
Regarding `N#Cc1ncn(CC(=O)Cc2c(F)cccc2Cl)n1`, the cytotoxicity at 10 µM was -1.45%.
The same measure for `CCc1nnc2n1CCN(CC(=O)N1CCc3ccccc3C1)C2`: -7.83%; for `N#Cc1ccccc1C(=O)N1C[C@H](CO)C[C@H](CN2CCCC2)C1`: -17%; for `O=C1CC(NCc2cnc(N3CCCC3)nc2)CN1c1ccccc1` (stereo not given): -4.56%.
The same measure for `COc1c(F)cc(CN2CCC3(CC2)CN(C)C(=O)O3)cc1Cl`: 8.08%.
As to `CCCc1cc(=O)[nH]c2nnc(SCC(=O)NCCc3ccccc3)n12`, the cytotoxicity at 10 µM amounted to 14.2%.
With `CCOc1cc(CNc2cc(-c3nc(C)no3)ccn2)ccc1OC`, the cytotoxicity at 10 µM was 1.74%.
The same measure for `Cc1nnc(NC(=O)c2c3c(nn2C2CCS(=O)(=O)C2)CCC3)s1` (stereo not given): -14.2%.
The figure for `COc1cccc(CNC(=O)CCNS(=O)(=O)c2ccc(C)cc2)c1` is -137%.
The figure for `CCOc1nnc(CN(CC)CC(=O)Nc2c(F)cccc2F)s1` is -2.62%; for `CCCc1n[nH]c(C2CN(Cc3nnc(C4CC4)n3C)CCO2)n1` (stereo not given) it is -2.36%; for `CS(=O)(=O)c1cncnc1C1CCCN(C(=O)Cc2ccccc2F)C1` (stereo not given) it is 2.72%.
`COCCNS(=O)(=O)c1ccc(Cl)c(C(=O)N(C)Cc2ccsc2)c1`: the cytotoxicity at 10 µM was -1.39%.
On to `O=C(CCC(=O)N1CCc2[nH]c3ccccc3c2C1)NCc1ccco1`, for which the cytotoxicity at 10 µM was determined as 3.59%.
The same measure for `Cc1cc(C)c2c(c1)C(NC(=O)CSc1nnc[nH]1)CCO2` (stereo not given): -3.91%.
The figure for `C[C@@H]1CN(C2(C(=O)N3CCOCC3)Cc3ccccc3C2)C[C@H](C)O1` is 1.12%; for `Cc1nc(-c2ccco2)ccc1C(=O)NCCCN1CCOCC1` it is -4.02%; for `CC(=O)NCCNC(=O)Nc1cccc(Cl)c1SC(F)F` it is -13.1%.
On to `CS(=O)(=O)N1CCOCC2(CCN(c3ccccn3)C2)C1` (stereo not given), for which the cytotoxicity at 10 µM worked out at 14.3%.
As for `CCN1CC(C(=O)NCc2cccnc2-n2cccn2)CC1=O` (stereo not given), the cytotoxicity at 10 µM stood at 0.796%.
The same measure for `Cc1nc(CN2CCN(C)C(=O)C23CCN(CC2CCCC2)CC3)cs1`: 11%.
With `Cc1c(C(=O)NCCC(=O)N2CCCC2)cccc1-c1ccccn1`, the cytotoxicity at 10 µM turned out to be 1.39%.
As for `COC(=O)c1ccc(C(=O)NCc2ccco2)nc1`, the cytotoxicity at 10 µM is -3.73%.
The figure for `Cc1nc(C)n(CC2CCCN(Cc3nc(C)c(C)o3)C2)n1` (stereo not given) is -2.68%.
For `NC(=O)CCc1cccc(C2CCNCC2)n1`, the cytotoxicity at 10 µM is -3.28%.
The figure for `O=C(CCc1cccs1)N1CCCC(n2ccnc2)C1` (stereo not given) is -1.13%.
The figure for `Cc1nnc(NCc2cccc(OCC3CCCO3)c2)c(C#N)c1C` (stereo not given) is -33.8%; for `O=C(COCc1ccccc1)NCc1ccc(O)c(F)c1` it is 1.05%.
The figure for `Cc1nc(CN2CCN(C(=O)NC(C)c3cccnc3)CC2)cs1` (stereo not given) is -10.4%; for `Cc1ccc(-n2nnc(C(=O)Nc3cc(C)nn3C)c2C2CC2)cc1` it is 0.888%; for `COc1cc(I)c(Cl)cc1C(=O)N(C)C` it is 11%.
Take `Cc1cc(C)c2cc(C(=O)N3CCN(Cc4ccco4)CC3)[nH]c2c1`: the cytotoxicity at 10 µM is -51.4%.
Take `Cc1ccc(C(=O)N2C[C@H]3CCC[C@@]3(COCc3ccncc3)C2)cn1`: the cytotoxicity at 10 µM worked out at 6.64%.
The figure for `O=C(c1ccnnc1)N1CCC2(CC1)CN(c1ccccn1)CCO2` is -81.5%.
On to `O=C(O)c1nnn(-c2ccc(F)c(F)c2)c1-c1ccncc1`, for which the cytotoxicity at 10 µM stood at 3.72%.
